Results: ChEMBL document CHEMBL5329210, “Novel piperazine-1,2,3-triazole leads for the potential treatment of pancreatic cancer” (RSC Med Chem, 2023)
Values belong to the molecule of their own block, whether it stands above or below them.

Columns and labels:
[1] = Inhibition of cell growth of human pancreatic cancer cells measured after 72 hrs by CCK8 assay; assay type: functional
In short: (§1)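 CCK-8 viability in human pancreatic cancer lines. Compounds were added over 100–0.05 μM 24 h after seeding, alongside a 0.5% DMSO vehicle. After 72 h, CCK-8 was incubated for 1 h at 37 °C. A450 minus A650 was expressed as % of vehicle. IC50 was taken from the dose-response curve. Seeding was 3×10^3/well for MiaPaCa2 and 7×10^3/well for BxPC3 and CFPAC-1. n = 3.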

[2] = tested on: MIA PaCa-2; assay: Inhibition of cell growth of human MIA PaCa-2 cells measured after 72 hrs by CCK8 assay; assay type: functional; in short: as §1
[3] = tested on: BXPC-3; assay: Inhibition of cell growth of human BXPC-3 cells measured after 72 hrs by CCK8 assay; assay type: functional; in short: as §1
[4] = tested on: PANC-1; assay: Inhibition of cell growth of human PANC-1 cells measured after 72 hrs by CCK8 assay; assay type: functional
[5] = tested on: HPAC; assay: Inhibition of cell growth of human HPAC cells measured after 72 hrs by CCK8 assay; assay type: functional
[6] = tested on: Capan-2; assay: Inhibition of cell growth of human Capan-2 cells measured after 72 hrs by CCK8 assay; assay type: functional
[7] = tested on: ASPC1; assay: Inhibition of cell growth of human ASPC1 cells measured after 72 hrs by CCK8 assay; assay type: functional
[8] = tested on: HT-29; assay: Inhibition of cell growth of human HT-29 cells measured after 72 hrs by MTT assay; assay type: functional
In short: (§2)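 MTT read-out. Cancer lines were grown in DMEM with 10% FBS, glutamine and antibiotics. MCF10A was grown in DMEM:F12 with 5% horse serum, EGF, hydrocortisone, cholera toxin and insulin. Cells were plated in duplicate at 2500–4000/well, and drug was added 24 h later. After 72 h, absorbance was read at 540 nm. Single-point lines used 25 μM. GI50 is 50% growth inhibition versus untreated control. n = 3.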

[9] = Inhibition of cell growth of human MCF-10A cells measured after 72 hrs by MTT assay; assay type: toxicity, cell-based; in short: as §2
[10] = tested on: MIA PaCa-2; assay: Inhibition of cell growth of human MIA PaCa-2 cells at 25 uM measured after 72 hrs by CCK8 assay relative to control; assay type: functional
In short: (§3)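 Single 25 μM exposure, read by CCK-8, n = 3, relative to control. Seeding was 3×10^3/well for MiaPaCa2, 7×10^3/well for BxPC3 (in RPMI-1640/10% FBS) and 1×10^4/well for HPDE (in KSFM with rEGF/BPE). After 24 h attachment, cells were exposed for 72 h. CCK-8 was then incubated for 1 h, and A450 minus A650 was compared with 0.5% DMSO.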

[11] = tested on: A2780; assay: Inhibition of cell growth of human A2780 cells measured after 72 hrs by MTT assay; assay type: functional; in short: as §2
[12] = tested on: NCI-H460; assay: Inhibition of cell growth of human NCI-H460 cells measured after 72 hrs by MTT assay; assay type: functional; in short: as §2
[13] = tested on: MCF7; assay: Inhibition of cell growth of human MCF7 cells measured after 72 hrs by MTT assay; assay type: functional; in short: as §2
[14] = tested on: MIA PaCa-2; assay: Inhibition of cell growth of human MIA PaCa-2 cells measured after 72 hrs by MTT assay; assay type: functional; in short: as §2
[15] = tested on: U-87 MG; assay: Inhibition of cell growth of human U87 cells measured after 72 hrs by MTT assay; assay type: functional, U-87MG ATCC; in short: as §2
[16] = tested on: BE(2)-C; assay: Inhibition of cell growth of human BE2C cells measured after 72 hrs by MTT assay; assay type: functional; in short: as §2
[17] = tested on: A-431; assay: Inhibition of cell growth of human A-431 cells measured after 72 hrs by MTT assay; assay type: functional; in short: as §2
[18] = tested on: BXPC-3; assay: Inhibition of cell growth of human BXPC-3 cells at 25 uM measured after 72 hrs by CCK8 assay relative to control; assay type: functional; in short: as §3
[19] = Inhibition of cell growth of human HPDE cells at 25 uM measured after 72 hrs by CCK8 assay relative to control; assay type: toxicity, cell-based; in short: as §3
[20] = tested on: DU-145; assay: Inhibition of cell growth of human DU-145 cells measured after 72 hrs by MTT assay; assay type: functional; in short: as §2
[21] = Inhibition of cell growth of human SJG2 cells measured after 72 hrs by MTT assay; assay type: functional; details: SJ-G2; in short: as §2
[22] = tested on: MCF7; assay: Inhibition of cell growth of human MCF7 cells at 25 uM measured after 72 hrs by MTT assay relative to control; assay type: functional; in short: as §2
[23] = tested on: HPAC; assay: Inhibition of cell growth of human HPAC cells at 25 uM measured after 72 hrs by MTT assay relative to control; assay type: functional; in short: as §2
[24] = tested on: PANC-1; assay: Inhibition of cell growth of human PANC-1 cells at 25 uM measured after 72 hrs by MTT assay relative to control; assay type: functional; in short: as §2
[25] = tested on: Capan-2; assay: Inhibition of cell growth of human Capan-2 cells at 25 uM measured after 72 hrs by MTT assay relative to control; assay type: functional; in short: as §2
[26] = tested on: MIA PaCa-2; assay: Inhibition of cell growth of human MIA PaCa-2 cells at 25 uM measured after 72 hrs by MTT assay relative to control; assay type: functional; in short: as §2
[27] = tested on: HT-29; assay: Inhibition of cell growth of human HT-29 cells at 25 uM measured after 72 hrs by MTT assay relative to control; assay type: functional; in short: as §2
[28] = tested on: BE(2)-C; assay: Inhibition of cell growth of human BE2C cells at 25 uM measured after 72 hrs by MTT assay relative to control; assay type: functional; in short: as §2
[29] = tested on: ASPC1; assay: Inhibition of cell growth of human ASPC1 cells at 25 uM measured after 72 hrs by MTT assay relative to control; assay type: functional; in short: as §2
[30] = Inhibition of cell growth of human MCF-10A cells at 25 uM measured after 72 hrs by MTT assay relative to control; assay type: toxicity, cell-based; in short: as §2
[31] = tested on: A2780; assay: Inhibition of cell growth of human A2780 cells at 25 uM measured after 72 hrs by MTT assay relative to control; assay type: functional; in short: as §2
[32] = tested on: BXPC-3; assay: Inhibition of cell growth of human BXPC-3 cells at 25 uM measured after 72 hrs by MTT assay relative to control; assay type: functional; in short: as §2

- GI50 [3]: 3.7 µM
- GI50 [4]: 6.1 µM
- GI50 [7]: 8 µM
Structure (SMILES): CCc1ccc(-c2cn(CCCN3CCN(S(=O)(=O)c4ccc(C(F)(F)F)cc4)CC3)nn2)cc1
- GI50 [5]: 5.8 µM
- GI50 [6]: 6.1 µM

- GI50 [3]: 8 µM
- GI50 [4]: 6.8 µM
- GI50 [7]: 8.3 µM
Structure (SMILES): O=S(=O)(c1ccc(C(F)(F)F)cc1)N1CCN(CCCn2cc(-c3ccc(Br)cc3)nn2)CC1
- GI50 [5]: 9.6 µM
- GI50 [6]: 7.7 µM

- GI50 [8]: 30 µM
- GI50 [11]: 27 µM
- GI50 [12]: > 50 µM
- GI50 [13]: 38 µM
- GI50 [14]: > 50 µM
- GI50 [15]: > 50 µM
- GI50 [17]: > 50 µM
- GI50 [20]: > 50 µM
Structure (SMILES): COc1ccc(S(=O)(=O)N2CCN(CCCn3cc(-c4cccc(OC)c4)nn3)CC2)cc1
- GI50 at 72 h [9]: > 50 µM
- inhibition at 25 µM [10]: 20.3%
- GI50 [16]: > 50 µM
- inhibition at 25 µM [18]: < 10%
- inhibition at 72 h, 25 µM [19]: 33.9%
- GI50 [21]: 32 µM

- GI50 [3]: 14 µM
- GI50 [4]: 16 µM
- GI50 [7]: 18 µM
Structure (SMILES): O=S(=O)(c1ccc(C(F)(F)F)cc1)N1CCN(CCCn2cc(-c3ccc(C(F)(F)F)cc3)nn2)CC1
- GI50 [5]: 15 µM
- GI50 [6]: 16 µM

Further lines, the molecule ahead of its results:

Structure (SMILES): O=S(=O)(NCCCNCc1ccc(Cl)cc1)c1cc(C(F)(F)F)cc(C(F)(F)F)c1
- GI50 [1]: 1.6 µM

Structure (SMILES): COc1cccc(-c2cn(CCCN3CCN(S(=O)(=O)c4ccc(NC(C)=O)cc4)CC3)nn2)c1
- GI50 [2]: ~50 µM

Structure (SMILES): COc1cccc(-c2cn(CCCN3CCN(S(=O)(=O)c4ccc([N+](=O)[O-])cc4)CC3)nn2)c1
- GI50 [8]: 41 µM
- GI50 at 72 h [9]: > 50 µM
- inhibition at 25 µM [10]: < 10%
- GI50 [11]: 27 µM
- GI50 [12]: > 50 µM
- GI50 [13]: > 50 µM
- GI50 [14]: > 50 µM
- GI50 [15]: > 50 µM
- GI50 [16]: > 50 µM
- GI50 [17]: > 50 µM
- inhibition at 25 µM [18]: 21.1%
- inhibition at 72 h, 25 µM [19]: 46.5%
- GI50 [20]: > 50 µM
- GI50 [21]: > 50 µM

Structure (SMILES): O=S(=O)(c1cccc(C(F)(F)F)c1)N1CCN(CCCn2cc(-c3ccc(C(F)(F)F)cc3)nn2)CC1
- inhibition at 25 µM [22]: 86%
- inhibition at 25 µM [23]: 74%
- inhibition at 25 µM [24]: 60%
- inhibition at 25 µM [25]: 67%
- inhibition at 25 µM [26]: 58%
- inhibition at 25 µM [27]: 50%
- inhibition at 25 µM [28]: 61%
- inhibition at 25 µM [29]: 50%
- inhibition at 72 h, 25 µM [30]: 59%
- inhibition at 25 µM [31]: 65%
- inhibition at 25 µM [32]: 55%
